# Mdm2 ligase inh: MDM2-luciferase reporter signal enhancers, primary screen, MDM2 E3 ligase inhibitor project, cell-based, luminescence, 1536-well; E3 ubiquitin-protein ligase Mdm2 (Homo sapiens), Q00987; cell-based MDM2 ubiquitination luciferase reporter, 2 h; 0 = plate control, 100 = twice control, blank-subtracted; signal enhancement, % at 5 µM; hit rate 0.11% among 210,000; AID 1230, 2008;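 active means signal enhancement of 30% or more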;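 further: luminescence tracks abundance of the self-degrading MDM2-luciferase fusion protein; higher signal means inhibition of MDM2 E3 ligase activity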
# Target sequence (Q00987 whole entry, looked up, the tested form may be a part): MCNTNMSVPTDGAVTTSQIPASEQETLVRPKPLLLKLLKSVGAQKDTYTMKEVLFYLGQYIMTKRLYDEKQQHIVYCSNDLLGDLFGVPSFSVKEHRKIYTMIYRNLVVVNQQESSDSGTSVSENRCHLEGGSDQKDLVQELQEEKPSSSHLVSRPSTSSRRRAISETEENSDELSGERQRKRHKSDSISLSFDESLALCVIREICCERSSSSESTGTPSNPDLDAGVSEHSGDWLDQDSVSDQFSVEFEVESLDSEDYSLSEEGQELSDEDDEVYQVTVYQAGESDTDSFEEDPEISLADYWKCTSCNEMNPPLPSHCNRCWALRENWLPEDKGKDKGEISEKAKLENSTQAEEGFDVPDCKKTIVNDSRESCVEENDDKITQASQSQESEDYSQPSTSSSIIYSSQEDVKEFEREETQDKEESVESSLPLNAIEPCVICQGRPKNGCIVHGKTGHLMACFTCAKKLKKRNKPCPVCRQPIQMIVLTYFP
#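 test system = mammalian cells stably expressing self-ubiquitinating, self-degrading MDM2 E3–luciferase fusion | quantity = 2000 cells/well | incubation = cell settling 4 h, compound treatment 2 h, both 37 °C | signal = luminescence with SteadyLite reagent, 15 min at room temperature | evaluation = % enhancement relative to plate controls after blank subtraction | benchmarks = plate controls and plate blanks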
# HSF1 inhib: HSF1 inhibitors in luciferase reporter cells, primary screen, cell-based, NIH3T3, luminescence; NIH3T3-HGL HSE-luciferase, MG132-induced, luminescence 8 h; active compounds read low; activity change, negative = inhibition, % at 7.5 µM (by protocol); hit rate 0.77% among 300,000; AID 2098, 2009;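 active means more than half of replicate wells show activity change below -50%, luminescence cut by over half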;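 further: luciferase reports HSF-1 transcriptional activity via heat shock element; 0% = median of DMSO wells and -100% = zero luminescence signal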
# Rad51 HR inh: human RAD51 strand exchange inhibitors, primary screen, biochemical, fluorescence | inhibition, % at 10 µM | hit rate 0.085% among 200,000 | AID 1385, 2008 | DNA repair protein RAD51 homolog 1 (Homo sapiens), Q06609 | hRad51 DNA strand exchange, fluorescence dequenching;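 active means inhibition above 40% at the single screening dose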;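 further: 0% = DMSO control wells and 100% = blanks with heterologous ssDNA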
#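 System: human Rad51 nucleoprotein filaments preassembled on unlabelled ssDNA. Reagent: labelled 47-mer dsDNA for strand exchange. Schedule: 30-min compound preincubation and 15-min exchange, both room temperature. Measured by: FRET fluorescence dequenching, excitation 485 nm, emission 520 nm. Read-out: Fluorescence-based percent inhibition, control- and blank-normalised. Benchmarks: plate controls and plate blanks.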
# Hsp70 activator: Hsp70 transcriptional activators, primary screen, cell-based, HeLa, Hsp70 promoter luciferase, luminescence, 10 µM. hit rate 0.04% among 200,000. activation, % at 10 µM. HeLa Hsp70 promoter luciferase reporter; scaled: vehicle 0, proteasome-inhibitor control 100%;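 active means activation above the mean across all tested compounds plus 3 SD, cutoff set per campaign, cut at about 5.5% in these data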;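 further: 100% = MG132 at 30 µM as the positive control and 0% = DMSO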
# HSF1 activator: HSF-1 activators, primary screen, NIH3T3-HGL cells, MG132 stress, luminescence, single point; hit rate 1.7% among 300,000; activation, % at 9 µM; NIH3T3-HGL HSF-1 luciferase reporter, 8 h; 100% = twice DMSO control signal;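 active means mean replicate activation of at least 50% with a set share of replicates each reaching 50%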;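 further: 0% = median of the neutral control wells and 100% = twice that signal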
# HSV replic up: enhancers of HSV replication in host cells, fold increase, host cell viability. maximum fold increase. hit rate 0.005% among 220,000. HSV replication augmentation in cells. AID 1956, 2009; in the data active means maximum fold increase above about 1.5; tested in PC3 cells
# The depositor's hits bear a star; i = inactive; ? = inconclusive; . = no result given. Sampled rows, rich in hits. Any-hit rate of the full collection: about 2.6%.
SMILES,Mdm2 ligase inh,HSF1 inhib,Rad51 HR inh,Hsp70 activator,HSF1 activator,HSV replic up
CCOc1cc(N2CCOCC2)c(OCC)cc1NC(=O)Cc1cccc2ccccc12,-3,74,2,0,121*,i
COc1ccc(CCNC(=O)CC(c2ccccc2)c2cccc(C)c2O)cc1OC (stereo not drawn),.,4,13,0,11,i
Cc1[nH]c2ccccc2c1C(=O)CSC(=S)N1CCCCC1,.,36,.,0,54*,i
CC1=CC(C)C2(COC(=O)Nc3ccccc3)COC(C)C1C2C (stereo not drawn),1,0,3,0,11,i
COc1cccc(N2C(=O)N(c3ccccc3)C3CS(=O)(=O)CC32)c1 (stereo not drawn),-7,-84*,.,0,-88,i
COc1cccc2[nH]c3c(N4CCc5ccccc5C4)ncnc3c12,-20,43,-2,.,60*,i
N=c1c(S(=O)(=O)c2ccc(Cl)cc2)cc2c(=O)n3ccccc3nc2n1Cc1ccco1,.,86,.,.,137*,.
N=c1c(C(=O)NCC2CCCO2)cc2c(=O)n3ccccc3nc2n1Cc1ccccc1 (stereo not drawn),.,-1,.,.,1,.
COc1ccc(C(=O)Cc2cc3ccccc3oc2=O)cc1,.,48,.,.,56*,.
Cc1cc2cc(CN(CCN(C)C)C(=S)NCc3ccco3)c(=O)[nH]c2cc1C,8,3,-10,0,6,i
COc1cc(CN2CCN(c3ccc(C)cc3)CC2)cc([N+](=O)[O-])c1O,-23,0,117*,0,1,i
C[C@H](NC(=O)c1nc[nH]c1C(=O)N[C@@H](CCCCNC(=O)OC(C)(C)C)C(=O)OC(C)(C)C)c1ccccc1,3,3,2,.,-1,i
Cc1ccc(NC(=O)C(=O)c2ccc(C)cc2)cc1,.,19,.,.,61*,.
Cc1ncoc1C(=O)Nc1ccc(Oc2ccccc2)cc1,9,28,-4,0,52*,i
Cc1ccc(NC2=C/C(=N/S(=O)(=O)c3cccs3)c3ccccc3C2=O)cc1C,-4,2,.,0,11,.
COc1ccccc1CNC(=O)[C@H](NC(=O)C1CCN(C(=O)[C@@H](N)CCSC)CC1)C(C)C,.,0,.,.,12,.
COC(=O)C[C@](O)(CCCC(C)(C)O)C(=O)O[C@@H]1C(OC)=C[C@]23CCCN2CCc2cc4c(cc2[C@H]13)OCO4,.,-73*,-8,.,-76,i
Cc1ccc(N/N=C2\CS(=O)(=O)N(C)c3ccsc32)cc1,-29,73,4,0,88*,i
Cc1nn(-c2ccccc2)c(N)c1C(O)(CSc1nccn1C)C(F)(F)F (stereo not drawn),-1,-91*,-5,0,-91,i
CCCCNC(=O)c1ccc2c(c1)N(CC)C(=O)CS2,-4,6,6,1,0,i
CCC(=O)Nc1cccc(NC(=S)NC(=O)c2ccc(Cl)cc2)c1,-18,17,6,0,64*,i
COc1ccc(CCN2C(=O)CC(N3CCN(S(=O)(=O)c4ccccc4)CC3)C2=O)cc1OC (stereo not drawn),-5,-2,6,0,14,i
CN(C)c1ccc(-c2nnc(-c3cccs3)o2)cc1,-66,29,7,0,49,i
CN(C)c1ccc(/C=C(\C#N)c2ccccc2)cc1,-26,.,.,.,.,i
Cc1ccc(Cn2nnc(C(=O)Nc3cc(C)ccc3C)c2N)cc1,-6,61,3,0,104*,i
SMILES,Mdm2 ligase inh,HSF1 inhib,Rad51 HR inh,Hsp70 activator,HSF1 activator,HSV replic up
COc1ccccc1C(=O)Nc1nc2ccc(S(C)(=O)=O)cc2s1,-2,9,-12,0,14,i
Brc1ccc(OCCCOc2cccc3cccnc23)cc1,.,14,.,.,56*,.
O=C(Nc1nc2c(s1)CCCC2)c1ccc(Br)s1,-37,34,3,0,59*,i
CCOC(=O)C1CCCN(CC(=O)Nc2c(C(=O)OC)[nH]c3ccc(C)cc23)C1 (stereo not drawn),10,18,17,0,37,i
CCC(c1nnnn1CCc1ccccc1)N(Cc1ccco1)Cc1cc2c(C)ccc(C)c2[nH]c1=O (stereo not drawn),-6,75,-5,-1,128*,?
O=[N+]([O-])c1ccccc1OCCCOc1cccc2cccnc12,.,28,.,.,55*,.
CCC(C(=O)NC(C)(C)C)N(Cc1ccccc1Cl)C(=O)c1snc(C(N)=O)c1N (stereo not drawn),.,11,.,.,16,.
Cc1cc(C)n(-c2cc(=O)n(C)c(=O)n2C)n1,-15,17,2,0,67*,i
CCCC(c1nnnn1C(C)(C)CC)N(Cc1ccco1)Cc1cc2ccc(OC)cc2[nH]c1=O (stereo not drawn),5,23,.,0,57*,i
CCOc1ccc(N=C(NN)c2ccc3ccccc3n2)cc1,-41,-82*,0,0,-84,i
CCC(=O)Nc1cccc(C(=O)OCC(=O)c2ccccc2Cl)c1,3,36,0,0,65*,i
CN1CCN(CCc2nc3cc(NC(=O)COc4ccc([N+](=O)[O-])cc4)ccc3n2C)CC1,.,-4,.,.,5,.
COc1cc(/C=N/NC(=O)C2CCN(CC(O)COCc3ccccc3)CC2)ccc1O (stereo not drawn),-10,3,-6,0,-6,i
O=C(NCCCn1ccnc1)/C(=C/c1ccc(F)cc1)NC(=O)c1ccccc1,.,-12,.,.,4,.
CCOc1ccc(S(=O)(=O)NCc2ccccn2)cc1NC(=O)c1ccccc1F,.,-15,.,.,-12,.
CCn1nc(C(=O)NNC(=O)COc2ccccc2C)c2ccccc2c1=O,-13,22,9,0,57*,i
O=C(Nc1cccs1)Nc1c(F)c(F)cc(F)c1F,5,15,3,0,59*,i
O=S(=O)(c1cccc2nonc12)N1CCCCCC1,7,-2,9,0,-5,i
COc1ccc(NC(=O)c2ccc(-c3csc(C)n3)cc2)cc1,.,8,.,.,30,.
O=C1c2ccccc2C(=O)N1CCSc1nncs1,-16,6,-1,-1,8,i
CCc1nn(C(C)C(=O)NC(C)CCc2ccco2)c(=O)c2cc3occc3n12 (stereo not drawn),-2,66,-1,0,129*,i

# Compound activity deposited in PubChem by several laboratories.
